According to ChEMBL document CHEMBL4400512, “Searching for new agents active against Candida albicans biofilm: A series of indole derivatives, design, synthesis and biological evaluation” (Eur J Med Chem, 2019):
≈ marks a conversion by molar mass, not a printed value.

Tests used:
[1] = Toxicity in Galleria mellonella larvae assessed as larval survival at 500 ug/ml after 72 hrs relative to control
Outline: (§1)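 Ten healthy larvae per group, stored at 15°C in the dark. Each got a 20 µL injection into the haemocoel via the last left proleg, with compound freshly made in sterile water containing <1% v/v DMSO. Larvae were incubated at 30°C and survival scored every 24 h; death was no movement on stimulation plus cuticle discolouration. Controls were untreated, pierced-only and vehicle. Mean % survival of two independent experiments.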

Candida albicans [2] = test: Antifungal activity against planktonic form of Candida albicans PMC 1042 by broth microdilution method; assay type: organism-based; conditions: in vitro
Outline: (§2)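 Broth microdilution per CLSI M27-A3 and M27-S4. Strains were grown on Sabouraud dextrose agar at 35°C for 24 h. Final inoculum 1×10^3–5×10^3 cells/mL. Compounds were dissolved in DMSO (final <1%); 1% DMSO served as control. Final range 256–0.25 µg/mL. MIC50 is the lowest concentration giving ≥50% growth inhibition. Three independent experiments in duplicate, median; fluconazole as reference.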

Candida albicans [3] = test: Antibiofilm activity against Candida albicans PMC 1042 assessed as inhibition of biofilm formation by XTT reduction assay; assay type: functional
Outline: (§3)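 Biofilm method of Pierce et al. Biofilms were treated either during formation or once mature (24 h preformed). Metabolic activity of the cells within the biofilm was read by XTT reduction. BMIC50 is the lowest concentration giving a 50% drop in metabolic activity versus the untreated growth control. At least two experiments on separate dates, triplicate, reported as median.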

Candida albicans [4] = test: Antifungal activity against planktonic form of Candida albicans ATCC 10231 by broth microdilution method; assay type: organism-based; conditions: in vitro
Outline: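 CLSI M27-A3 broth microdilution. Cells grown on Sabouraud dextrose agar at 35°C for 24 h; final inoculum 1×10^3–5×10^3 cells/mL. Compounds from DMSO stocks, final DMSO below 1%, final range 256–0.25 µg/mL. Controls were DMSO 1% and fluconazole reference. MIC50 is the lowest concentration giving ≥50% growth inhibition. Three independent experiments in duplicate; median reported.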

[5] = Toxicity in Galleria mellonella larvae assessed as larval survival at 10 ug/ml after 72 hrs relative to control; outline: as §1
Candida albicans [6] = test: Antibiofilm activity against Candida albicans PMC 1042 assessed as inhibition of mature biofilm formation by XTT reduction assay; assay type: functional; outline: as §3
[7] = Toxicity in Galleria mellonella larvae assessed as larval survival at 1000 ug/ml after 24 hrs relative to control; outline: as §1
[8] = Toxicity in Galleria mellonella larvae assessed as larval survival at 10 ug/ml after 48 hrs relative to control; outline: as §1
[9] = Toxicity in Galleria mellonella larvae assessed as larval survival at 500 ug/ml after 24 hrs relative to control; outline: as §1
Candida albicans [10] = test: Antifungal activity against planktonic form of Candida albicans PMC 1082 by broth microdilution method; assay type: organism-based; conditions: in vitro; outline: as §2
[11] = Toxicity in Galleria mellonella larvae assessed as larval survival at 100 ug/ml after 72 hrs relative to control; outline: as §1
[12] = Toxicity in Galleria mellonella larvae assessed as larval survival at 1000 ug/ml after 48 hrs relative to control; outline: as §1
[13] = Toxicity in Galleria mellonella larvae assessed as larval survival at 500 ug/ml after 48 hrs relative to control; outline: as §1
Candida albicans [14] = test: Antibiofilm activity against Candida albicans ATCC 10261 assessed as inhibition of mature biofilm formation by XTT reduction assay; assay type: functional; outline: as §3
[15] = Toxicity in Galleria mellonella larvae assessed as larval survival at 1000 ug/ml after 72 hrs relative to control; outline: as §1
Candida albicans [16] = test: Antifungal activity against planktonic form of Candida albicans ATCC 10261 by broth microdilution method; assay type: organism-based; conditions: in vitro; outline: as §2
[17] = Toxicity in Galleria mellonella larvae assessed as larval survival at 50 ug/ml after 24 hrs relative to control; outline: as §1
[18] = Toxicity in Galleria mellonella larvae assessed as larval survival at 100 ug/ml after 48 hrs relative to control; outline: as §1
Candida albicans [19] = test: Antibiofilm activity against Candida albicans ATCC 10231 assessed as inhibition of biofilm formation by XTT reduction assay; assay type: functional
Outline: (§4)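 Biofilm assay after Pierce et al., with compound applied either during biofilm formation or to 24 h pre-formed (mature) biofilm. Read-out is metabolic activity of cells in the biofilm by XTT reduction. BMIC50 is the lowest concentration giving a 50% drop relative to untreated growth control. Tested in triplicate, at least two experiments on separate dates; median reported.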

Candida albicans [20] = test: Antibiofilm activity against Candida albicans ATCC 10261 assessed as inhibition of biofilm formation by XTT reduction assay; assay type: functional; outline: as §3
[21] = Toxicity in Galleria mellonella larvae assessed as larval survival at 50 ug/ml after 48 hrs relative to control; outline: as §1
[22] = Toxicity in Galleria mellonella larvae assessed as larval survival at 50 ug/ml after 72 hrs relative to control; outline: as §1
Candida albicans [23] = test: Antibiofilm activity against Candida albicans PMC 1082 assessed as inhibition of mature biofilm formation by XTT reduction assay; assay type: functional; outline: as §3
Candida albicans [24] = test: Antibiofilm activity against Candida albicans ATCC 10231 assessed as inhibition of mature biofilm formation by XTT reduction assay; assay type: functional; outline: as §4
Candida albicans [25] = test: Antibiofilm activity against Candida albicans PMC 1082 assessed as inhibition of biofilm formation by XTT reduction assay; assay type: functional; outline: as §3
[26] = Toxicity in Galleria mellonella larvae assessed as larval survival at 100 ug/ml after 24 hrs relative to control; outline: as §1
[27] = Toxicity in Galleria mellonella larvae assessed as larval survival at 10 ug/ml after 24 hrs relative to control; outline: as §1
[28] = Toxicity in Galleria mellonella larvae assessed as larval survival at 5 ug/ml after 48 hrs relative to control; outline: as §1
[29] = Toxicity in Galleria mellonella larvae assessed as larval survival at 5 ug/ml after 72 hrs relative to control; outline: as §1
[30] = Toxicity in Galleria mellonella larvae assessed as larval survival at 5 ug/ml after 24 hrs relative to control; outline: as §1

Compound: CC(C)Cc1ccc(C(C)C(=O)NCCc2c[nH]c3ccccc23)cc1 (stereo not drawn)
- survival at 72 h [1]: 100%
- MIC50 (Candida albicans [2]): > 256 µg/mL
- MBIC50 (Candida albicans [3]): 8 µg/mL
- MIC50 (Candida albicans [4]): > 128 µg/mL
- survival at 72 h [5]: 100%
- MBIC50 (Candida albicans [6]): 2 µg/mL
- survival at 24 h [7]: 100%
- survival at 48 h [8]: 100%
- survival at 24 h [9]: 100%
- MIC50 (Candida albicans [10]): > 256 µg/mL
- survival at 72 h [11]: 100%
- survival at 48 h [12]: 100%
- survival at 48 h [13]: 100%
- MBIC50 (Candida albicans [14]): 8 µg/mL
- survival at 72 h [15]: 100%
- MIC50 (Candida albicans [16]): > 256 µg/mL
- survival at 24 h [17]: 100%
- survival at 48 h [18]: 100%
- MBIC50 (Candida albicans [19]): 16 µg/mL
- MBIC50 (Candida albicans [20]): 8 µg/mL
- survival at 48 h [21]: 100%
- survival at 72 h [22]: 100%
- MBIC50 (Candida albicans [23]): 4 µg/mL
- MBIC50 (Candida albicans [24]): 8 µg/mL
- MBIC50 (Candida albicans [25]): 8 µg/mL
- survival at 24 h [26]: 100%
- survival at 24 h [27]: 100%

Compound: O=[N+]([O-])c1ccc(N2CCN(Cc3c[nH]c4ccccc34)CC2)cc1
- survival at 72 h [1]: 100%
- MIC50 (Candida albicans [2]): > 256 µg/mL
- survival at 48 h [28]: 100%
- MBIC50 (Candida albicans [3]): 32 µg/mL
- MIC50 (Candida albicans [4]): > 128 µg/mL
- survival at 72 h [5]: 100%
- MBIC50 (Candida albicans [6]): 2 µg/mL
- survival at 48 h [8]: 100%
- survival at 24 h [9]: 100%
- MIC50 (Candida albicans [10]): > 256 µg/mL
- survival at 72 h [11]: 100%
- survival at 48 h [13]: 100%
- MBIC50 (Candida albicans [14]): 8 µg/mL
- MIC50 (Candida albicans [16]): > 256 µg/mL
- survival at 24 h [17]: 100%
- survival at 48 h [18]: 100%
- MBIC50 (Candida albicans [19]): >128 µg/mL
- MBIC50 (Candida albicans [20]): 32 µg/mL
- survival at 48 h [21]: 100%
- survival at 72 h [22]: 100%
- MBIC50 (Candida albicans [23]): 2 µg/mL
- survival at 72 h [29]: 100%
- MBIC50 (Candida albicans [24]): 4 µg/mL
- MBIC50 (Candida albicans [25]): 32 µg/mL
- survival at 24 h [26]: 100%
- survival at 24 h [27]: 100%
- survival at 24 h [30]: 100%

Compound: c1ccc2cc(CNCCc3c[nH]c4ccccc34)ccc2c1
- survival at 72 h [1]: 100%
- MIC50 (Candida albicans [2]): 128 µg/mL (≈ 426 µM)
- survival at 48 h [28]: 100%
- MBIC50 (Candida albicans [3]): 8 µg/mL
- MIC50 (Candida albicans [4]): 16 µg/mL (≈ 53.3 µM)
- survival at 72 h [5]: 100%
- MBIC50 (Candida albicans [6]): 2 µg/mL
- survival at 48 h [8]: 100%
- survival at 24 h [9]: 100%
- MIC50 (Candida albicans [10]): 32 µg/mL (≈ 107 µM)
- survival at 72 h [11]: 100%
- survival at 48 h [13]: 100%
- MBIC50 (Candida albicans [14]): 8 µg/mL
- MIC50 (Candida albicans [16]): 32 µg/mL (≈ 107 µM)
- survival at 24 h [17]: 90%
- survival at 48 h [18]: 100%
- MBIC50 (Candida albicans [19]): 8 µg/mL
- MBIC50 (Candida albicans [20]): 8 µg/mL
- survival at 48 h [21]: 90%
- survival at 72 h [22]: 90%
- MBIC50 (Candida albicans [23]): 2 µg/mL
- survival at 72 h [29]: 100%
- MBIC50 (Candida albicans [24]): 2 µg/mL
- MBIC50 (Candida albicans [25]): 8 µg/mL
- survival at 24 h [26]: 100%
- survival at 24 h [27]: 100%
- survival at 24 h [30]: 100%

Compound: c1ccc(Oc2ccc(CNCCc3c[nH]c4ccccc34)cc2)cc1
- survival at 72 h [1]: 70%
- MIC50 (Candida albicans [2]): 64 µg/mL (≈ 187 µM)
- survival at 48 h [28]: 100%
- MBIC50 (Candida albicans [3]): 8 µg/mL
- MIC50 (Candida albicans [4]): 4 µg/mL (≈ 11.7 µM)
- survival at 72 h [5]: 100%
- MBIC50 (Candida albicans [6]): 2 µg/mL
- survival at 48 h [8]: 100%
- survival at 24 h [9]: 90%
- MIC50 (Candida albicans [10]): 16 µg/mL (≈ 46.7 µM)
- survival at 72 h [11]: 100%
- survival at 48 h [13]: 70%
- MBIC50 (Candida albicans [14]): 8 µg/mL
- MIC50 (Candida albicans [16]): 16 µg/mL (≈ 46.7 µM)
- survival at 24 h [17]: 100%
- survival at 48 h [18]: 100%
- MBIC50 (Candida albicans [19]): 2 µg/mL
- MBIC50 (Candida albicans [20]): 8 µg/mL
- survival at 48 h [21]: 100%
- survival at 72 h [22]: 100%
- MBIC50 (Candida albicans [23]): 2 µg/mL
- survival at 72 h [29]: 100%
- MBIC50 (Candida albicans [24]): 2 µg/mL
- MBIC50 (Candida albicans [25]): 8 µg/mL
- survival at 24 h [26]: 100%
- survival at 24 h [27]: 100%
- survival at 24 h [30]: 100%
